In ChEMBL document CHEMBL4017520, “Discovery, Structure-Activity Relationship, and Antiparkinsonian Effect of a Potent and Brain-Penetrant Chemical Series of Positive Allosteric Modulators of Metabotropic Glutamate Receptor 4” (J Med Chem, 2017):
Values belong to the compound of their own block, whether it stands above or below them. Calls of active or inactive are those of the source. The calls are words filed in the database; no cut-off is given here.

Assays:
[1] = biological target: D(2) dopamine receptor (Homo sapiens) (UniProt P14416); assay: Agonist activity at D2L receptor (unknown origin) at 10 uM
[2] = biological target: Metabotropic glutamate receptor 2 (Homo sapiens) (UniProt Q14416); assay: Activity at human mGlu2 receptor expressed in HEK293 cells co-expressing Gi/Gq assessed as effect on EC20/EC80 glutamate-induced intracellular calcium level up to 10 uM preincubated for 10 mins followed by glutamate addition measured for 3 mins by Fluo4-AM dye based fluorescence assay; assay type: functional, cell-based
Method in brief: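 HEK-293 cells were electroporated with the human mGluR plus a promiscuous or chimeric G protein and cultured 24 h, then serum-starved 3 h. Cells were loaded 1.5 h with 1 μM Fluo4-AM in HBSS/HEPES buffer with probenecid and 0.1% BSA. Compound was added for 10 min, then glutamate at EC20 (PAM) or EC80 (NAM), and fluorescence (ex 485/em 525) was read for 3 min.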

[3] = biological target: Metabotropic glutamate receptor 2 (Homo sapiens) (UniProt Q14416); assay: Activity at human mGlu2 receptor expressed in HEK293 cells co-expressing Gi/Gq assessed as effect on intracellular calcium level up to 10 uM after 10 mins by Fluo4-AM dye based fluorescence assay; assay type: functional, cell-based
Method in brief: (§1)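 HEK-293 cells transiently expressing the human mGluR with a promiscuous or chimeric G protein were serum-starved 3 h and loaded 1.5 h with 1 μM Fluo4-AM. Compound alone was added in assay buffer, and calcium fluorescence (ex 485/em 525) was recorded for 10 min as agonist readout.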

[4] = biological target: Receptor-type tyrosine-protein kinase FLT3 (Homo sapiens) (UniProt P36888); assay: Inhibition of Flt3 (unknown origin) at 10 uM relative to control
[5] = biological target: Tyrosine-protein kinase JAK3 (Homo sapiens) (UniProt P52333); assay: Inhibition of JAK3 (unknown origin) at 10 uM
Rattus norvegicus [6] = species: Rattus norvegicus; assay: Activity at AMPA glutamate receptor in rat cerebral cortex at 10 uM
Method in brief: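 Inhibition of orthosteric ligand binding to NMDA, AMPA and kainate receptors on rat cerebral cortex membranes, tested up to 10 μM.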

[7] = biological target: T1, Metabotropic glutamate receptor 4 (Homo sapiens, UniProt Q14833); assay: Positive allosteric modulation of recombinant human mGlu4 receptor expressed in HEK293 cells co-expressing chimeric Gi/Gq assessed as increase in EC20 glutamate-induced calcium flux preincubated for 10 mins followed by glutamate addition measured for 3 mins by Fluo4-AM dye based fluorescence assay relative to control; assay type: functional, cell-based
Rattus norvegicus [8] = assay: Protection against 6-OHDA induced parkinsonian motor deficit in Sprague-Dawley rat assessed as increase in active time at 30 mg/kg, ip after 28 days post surgery; assay type: functional, organism-based
Method in brief: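 Adult male Sprague−Dawley rats with bilateral 6-OHDA striatal lesions given compound 30 mg/kg ip or vehicle at T0; spontaneous locomotor activity (active time, slow activity, rearing) counted in 5-min bins versus pre-surgery vehicle; n = 10.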

[9] = biological target: T1, Metabotropic glutamate receptor 4; assay: Agonist activity at recombinant human mGlu4 receptor expressed in HEK293 cells co-expressing chimeric Gi/Gq protein assessed as increase in calcium flux at 3 uM after 10 mins by Fluo4-AM dye based fluorescence assay relative to control; assay type: functional, cell-based
Method in brief: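 Human mGluR4 co-expressed in HEK293 cells with the chimeric Gi/Gq (GqTOP) protein, loaded with Fluo4-AM. Compound was added alone and calcium signal recorded for 10 min, compared with the buffer-evoked basal signal.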

[10] = biological target: Mitogen-activated protein kinase kinase kinase 7 (Homo sapiens) (UniProt O43318); assay: Inhibition of TAK1 (unknown origin) at 10 uM
[11] = biological target: D(2) dopamine receptor (Homo sapiens) (UniProt P14416); assay: Antagonist activity at D2L receptor (unknown origin) at 10 uM
[12] = biological target: Metabotropic glutamate receptor 8 (Homo sapiens) (UniProt O00222); assay: Agonist activity at human mGlu8 receptor expressed in HEK293 cells co-expressing Gi/Gq assessed as increase in intracellular calcium level at 10 uM after 10 mins by Fluo4-AM dye based fluorescence assay relative to control; assay type: functional, cell-based
Method in brief: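 Human mGluR8 in transiently transfected HEK293 cells loaded with Fluo4-AM. Compound alone was added and fluorescence followed for 10 min. Stimulation is expressed relative to the maximal glutamate response.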

[13] = biological target: Metabotropic glutamate receptor 1 (Homo sapiens) (UniProt Q13255); assay: Activity at human mGlu1 receptor expressed in HEK293 cells co-expressing Gi/Gq assessed as effect on intracellular calcium level up to 10 uM after 10 mins by Fluo4-AM dye based fluorescence assay; assay type: functional, cell-based; method in brief: as §1
Rattus norvegicus [14] = assay: Toxicity in 6-OHDA induced parkinsonian motor deficit Sprague-Dawley rat model assessed as induction of dyskinesia at 30 mg/kg, ip; assay type: organism-based; settings: in vivo
[15] = Drug uptake in Sprague-Dawley rat brain at 30 mg/kg, ip after 30 mins post dose administered as single dose by LC-MS/MS analysis; assay type: ADME, organism-based; settings: read-out: Drug uptake
Method in brief: (§2)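 Rats dosed ip at 10 or 30 mg/kg. Plasma Cmax, Tmax, half-life and AUC0–inf were determined. Brain concentration was measured 30 min postdose, and brain/plasma ratio was taken at 30 min. Values are the mean (±SEM) of 3 rats.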

Brain = assay: Fraction unbound in Sprague-Dawley rat brain at 30 mg/kg, ip after 240 mins; assay type: ADME, organism-based; settings: in vivo, 4 h
[16] = AUC (0 to infinity) in C57BL/6 mouse at 2 mg/kg, iv administered as single dose by LC-MS/MS analysis; assay type: ADME, organism-based; set-up: dose 2 mg/kg, time infinity, route intravenous; settings: in vivo
[17] = Volume of distribution in Sprague-Dawley rat at 1 mg/kg, iv administered as single dose by LC-MS/MS analysis; assay type: ADME, organism-based; settings: in vivo
Method in brief: (§3)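 Single intravenous dose: rats 1 mg/kg, mice 2 mg/kg. Plasma concentration–time data yielded Cmax, t1/2, AUC0−∞, plasma clearance and volume of distribution. Values are mean ±SEM of 3 animals.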

[18] = Drug uptake in Sprague-Dawley rat brain at 10 mg/kg, ip after 30 mins post dose administered as single dose by LC-MS/MS analysis; assay type: ADME, organism-based; settings: read-out: Drug uptake; method in brief: as §2
[19] = Half life in Sprague-Dawley rat plasma at 10 mg/kg, ip administered as single dose by LC-MS/MS analysis; assay type: ADME, organism-based
Method in brief: (§4)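 Single dose ip (10 or 30 mg/kg, rat) or oral (10 mg/kg, rat or mouse); plasma Cmax, Tmax, half-life, AUC0−inf derived; brain concentration and brain/plasma ratio at 30 min postdose. Mean of 3 rats or 2 mice.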

[20] = Ratio of fraction unbound in Sprague-Dawley rat brain at 30 mg/kg, ip after 60 mins to EC50 for rat mGlu4 receptor expressed in HEK293 cells
[21] = Drug uptake in Sprague-Dawley rat brain at 30 mg/kg, ip after 30 mins; assay type: ADME, organism-based; settings: read-out: Drug uptake
[22] = Plasma concentration in Sprague-Dawley rat at 30 mg/kg, ip after 120 mins; assay type: ADME, organism-based
Method in brief: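 Rats dosed 30 mg/kg ip; plasma sampled over time, brain measured at 30 and 60 min; brain/plasma ratio averaged over 30 and 60 min.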

Rattus norvegicus [23] = assay: Toxicity in 6-OHDA induced parkinsonian motor deficit Sprague-Dawley rat model assessed as induction of overacting rearing behavior up to 30 mg/kg, ip in presence of L-dopa; assay type: organism-based; settings: in vivo
[24] = Half life in Sprague-Dawley rat plasma at 30 mg/kg, ip administered as single dose by LC-MS/MS analysis; assay type: ADME, organism-based; method in brief: as §4
Mus musculus = assay: Volume of distribution in C57BL/6 mouse at 2 mg/kg, iv administered as single dose by LC-MS/MS analysis; assay type: ADME, organism-based; settings: in vivo; method in brief: as §3

Sequence of D(2) dopamine receptor (Homo sapiens) (P14416 whole entry): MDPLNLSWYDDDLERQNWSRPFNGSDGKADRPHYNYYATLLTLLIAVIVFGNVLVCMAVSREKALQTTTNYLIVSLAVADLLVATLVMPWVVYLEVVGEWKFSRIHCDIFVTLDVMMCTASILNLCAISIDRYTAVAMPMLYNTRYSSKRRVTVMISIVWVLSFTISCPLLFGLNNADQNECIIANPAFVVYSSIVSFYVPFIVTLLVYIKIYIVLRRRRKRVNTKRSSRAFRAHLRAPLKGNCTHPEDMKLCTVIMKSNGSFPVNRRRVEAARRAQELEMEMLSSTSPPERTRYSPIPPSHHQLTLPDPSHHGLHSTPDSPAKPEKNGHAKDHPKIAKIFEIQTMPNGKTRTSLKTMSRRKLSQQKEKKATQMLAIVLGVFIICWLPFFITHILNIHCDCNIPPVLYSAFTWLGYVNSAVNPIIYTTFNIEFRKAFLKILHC
T1 sequence (Q14833 whole entry): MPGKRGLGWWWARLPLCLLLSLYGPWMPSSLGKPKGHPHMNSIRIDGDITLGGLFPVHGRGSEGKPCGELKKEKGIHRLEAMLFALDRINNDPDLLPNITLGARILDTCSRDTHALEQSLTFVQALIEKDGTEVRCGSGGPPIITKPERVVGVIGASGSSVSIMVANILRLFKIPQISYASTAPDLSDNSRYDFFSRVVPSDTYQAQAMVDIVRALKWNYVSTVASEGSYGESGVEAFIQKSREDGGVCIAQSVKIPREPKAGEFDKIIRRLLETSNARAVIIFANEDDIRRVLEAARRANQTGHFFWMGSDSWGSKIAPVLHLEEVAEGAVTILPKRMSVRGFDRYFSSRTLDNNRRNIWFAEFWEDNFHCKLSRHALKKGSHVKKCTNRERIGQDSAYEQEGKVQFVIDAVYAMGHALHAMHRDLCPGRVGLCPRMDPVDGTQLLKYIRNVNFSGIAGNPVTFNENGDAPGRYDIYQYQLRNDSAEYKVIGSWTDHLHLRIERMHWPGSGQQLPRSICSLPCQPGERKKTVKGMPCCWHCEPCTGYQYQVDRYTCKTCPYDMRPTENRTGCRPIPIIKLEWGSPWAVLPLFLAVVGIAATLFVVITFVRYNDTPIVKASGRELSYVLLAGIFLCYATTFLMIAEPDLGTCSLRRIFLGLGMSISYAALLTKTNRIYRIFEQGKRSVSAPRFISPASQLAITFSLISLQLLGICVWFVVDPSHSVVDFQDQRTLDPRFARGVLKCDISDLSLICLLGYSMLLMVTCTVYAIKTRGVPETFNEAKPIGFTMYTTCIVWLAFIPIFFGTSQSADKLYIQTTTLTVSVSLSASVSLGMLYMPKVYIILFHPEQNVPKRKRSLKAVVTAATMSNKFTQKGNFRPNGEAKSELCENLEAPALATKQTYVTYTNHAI
Sequence of Metabotropic glutamate receptor 2 (Homo sapiens) (Q14416 19-872 limits assumed): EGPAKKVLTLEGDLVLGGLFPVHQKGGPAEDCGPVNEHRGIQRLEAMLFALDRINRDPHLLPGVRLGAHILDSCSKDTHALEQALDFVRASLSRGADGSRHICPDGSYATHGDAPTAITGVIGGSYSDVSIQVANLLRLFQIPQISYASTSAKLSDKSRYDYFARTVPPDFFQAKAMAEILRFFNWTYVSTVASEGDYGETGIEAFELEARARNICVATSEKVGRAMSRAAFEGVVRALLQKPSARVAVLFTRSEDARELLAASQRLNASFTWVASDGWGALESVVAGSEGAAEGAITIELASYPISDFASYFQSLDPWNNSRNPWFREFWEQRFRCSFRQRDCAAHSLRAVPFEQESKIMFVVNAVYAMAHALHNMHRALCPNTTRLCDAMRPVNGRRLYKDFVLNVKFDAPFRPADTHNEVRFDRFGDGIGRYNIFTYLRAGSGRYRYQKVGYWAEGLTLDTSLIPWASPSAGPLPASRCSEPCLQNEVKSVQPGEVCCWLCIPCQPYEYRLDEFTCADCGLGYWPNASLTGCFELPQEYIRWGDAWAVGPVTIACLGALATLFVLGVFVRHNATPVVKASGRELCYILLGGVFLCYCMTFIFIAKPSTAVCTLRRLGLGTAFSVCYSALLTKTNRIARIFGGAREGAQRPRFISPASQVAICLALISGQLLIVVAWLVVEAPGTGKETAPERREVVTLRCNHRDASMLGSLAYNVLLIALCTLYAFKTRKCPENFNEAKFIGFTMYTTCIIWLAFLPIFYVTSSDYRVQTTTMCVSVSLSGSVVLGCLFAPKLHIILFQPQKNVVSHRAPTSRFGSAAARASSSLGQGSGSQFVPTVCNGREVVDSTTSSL
Sequence of Metabotropic glutamate receptor 1 (Homo sapiens) (Q13255 19-1194 limits assumed): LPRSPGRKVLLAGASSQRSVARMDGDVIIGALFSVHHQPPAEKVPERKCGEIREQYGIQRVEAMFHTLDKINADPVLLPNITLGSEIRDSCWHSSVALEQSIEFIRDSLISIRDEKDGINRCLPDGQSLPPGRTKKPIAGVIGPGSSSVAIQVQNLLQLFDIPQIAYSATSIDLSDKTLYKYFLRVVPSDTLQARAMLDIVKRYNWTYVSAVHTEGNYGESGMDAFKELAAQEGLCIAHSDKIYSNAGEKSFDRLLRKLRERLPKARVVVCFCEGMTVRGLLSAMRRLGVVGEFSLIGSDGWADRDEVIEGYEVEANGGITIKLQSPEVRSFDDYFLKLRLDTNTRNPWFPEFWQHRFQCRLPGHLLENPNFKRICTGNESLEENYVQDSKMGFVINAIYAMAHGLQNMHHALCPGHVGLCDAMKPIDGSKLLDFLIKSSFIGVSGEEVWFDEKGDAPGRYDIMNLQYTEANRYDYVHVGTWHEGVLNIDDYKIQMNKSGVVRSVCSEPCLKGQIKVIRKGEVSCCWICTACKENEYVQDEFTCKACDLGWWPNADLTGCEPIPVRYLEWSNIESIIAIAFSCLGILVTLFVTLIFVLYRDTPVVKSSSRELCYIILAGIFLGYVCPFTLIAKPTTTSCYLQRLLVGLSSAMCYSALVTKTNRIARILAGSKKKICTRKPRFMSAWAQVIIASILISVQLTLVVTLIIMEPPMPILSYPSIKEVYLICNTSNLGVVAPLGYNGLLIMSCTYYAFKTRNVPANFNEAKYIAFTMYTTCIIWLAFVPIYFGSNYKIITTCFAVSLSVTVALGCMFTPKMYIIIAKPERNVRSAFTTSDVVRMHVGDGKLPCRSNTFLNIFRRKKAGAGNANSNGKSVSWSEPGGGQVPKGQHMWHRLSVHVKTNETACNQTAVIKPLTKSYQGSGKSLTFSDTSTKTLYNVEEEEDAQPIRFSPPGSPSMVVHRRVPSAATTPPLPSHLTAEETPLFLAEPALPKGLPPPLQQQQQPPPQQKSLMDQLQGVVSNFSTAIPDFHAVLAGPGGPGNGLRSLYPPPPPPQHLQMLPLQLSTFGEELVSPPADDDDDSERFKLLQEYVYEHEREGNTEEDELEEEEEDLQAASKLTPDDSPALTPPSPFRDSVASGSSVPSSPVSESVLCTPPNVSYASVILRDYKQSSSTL
Sequence of Metabotropic glutamate receptor 8 (Homo sapiens) (O00222 whole entry): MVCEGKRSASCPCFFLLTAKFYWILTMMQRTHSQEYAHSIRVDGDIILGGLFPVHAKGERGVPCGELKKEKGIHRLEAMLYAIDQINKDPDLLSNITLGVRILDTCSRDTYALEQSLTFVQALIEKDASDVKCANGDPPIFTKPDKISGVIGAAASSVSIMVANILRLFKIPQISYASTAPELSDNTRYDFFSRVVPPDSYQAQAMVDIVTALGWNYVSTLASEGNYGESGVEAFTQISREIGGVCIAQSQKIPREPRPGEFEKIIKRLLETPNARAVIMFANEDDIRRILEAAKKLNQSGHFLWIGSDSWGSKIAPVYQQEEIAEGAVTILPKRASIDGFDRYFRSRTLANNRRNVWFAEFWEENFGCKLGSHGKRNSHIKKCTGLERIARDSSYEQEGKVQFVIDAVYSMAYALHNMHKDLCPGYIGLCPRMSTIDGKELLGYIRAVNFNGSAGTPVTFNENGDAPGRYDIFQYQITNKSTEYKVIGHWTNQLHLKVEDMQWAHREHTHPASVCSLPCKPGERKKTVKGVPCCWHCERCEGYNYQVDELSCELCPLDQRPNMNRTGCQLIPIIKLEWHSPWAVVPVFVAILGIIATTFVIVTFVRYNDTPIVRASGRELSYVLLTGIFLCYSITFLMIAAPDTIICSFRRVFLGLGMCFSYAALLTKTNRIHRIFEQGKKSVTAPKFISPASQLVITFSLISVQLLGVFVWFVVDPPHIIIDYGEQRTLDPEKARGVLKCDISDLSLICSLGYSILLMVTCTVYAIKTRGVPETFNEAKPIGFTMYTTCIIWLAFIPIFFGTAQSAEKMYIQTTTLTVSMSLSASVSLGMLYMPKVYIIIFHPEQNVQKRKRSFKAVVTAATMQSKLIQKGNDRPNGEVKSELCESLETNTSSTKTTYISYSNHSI
Sequence of Mitogen-activated protein kinase kinase kinase 7 (Homo sapiens) (O43318 whole entry): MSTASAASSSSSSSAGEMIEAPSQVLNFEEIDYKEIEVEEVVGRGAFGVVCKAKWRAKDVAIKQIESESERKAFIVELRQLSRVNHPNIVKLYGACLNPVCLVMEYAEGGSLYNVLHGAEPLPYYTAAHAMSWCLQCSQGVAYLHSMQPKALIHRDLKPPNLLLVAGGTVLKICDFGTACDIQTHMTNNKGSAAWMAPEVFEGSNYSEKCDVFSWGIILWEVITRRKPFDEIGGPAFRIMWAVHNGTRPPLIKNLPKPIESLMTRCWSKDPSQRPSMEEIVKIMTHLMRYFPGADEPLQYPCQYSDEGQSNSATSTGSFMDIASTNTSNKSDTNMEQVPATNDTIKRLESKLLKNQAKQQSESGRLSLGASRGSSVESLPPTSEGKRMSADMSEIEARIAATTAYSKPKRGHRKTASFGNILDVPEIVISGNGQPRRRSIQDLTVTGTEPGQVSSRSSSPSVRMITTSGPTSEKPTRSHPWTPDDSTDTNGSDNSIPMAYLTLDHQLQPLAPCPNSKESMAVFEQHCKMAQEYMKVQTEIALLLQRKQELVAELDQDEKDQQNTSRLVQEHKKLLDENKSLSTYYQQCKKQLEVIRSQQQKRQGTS

- Activity [1]: inactive
- Activity [2]: inactive
- Activity [3]: inactive
- inhibition [4]: 64%
- inhibition [5]: inactive
- Activity (Rattus norvegicus [6]): inactive
- Emax [7]: 77%
- Activity [9]: 19%
- inhibition [10]: inactive
- Activity [11]: inactive
- Activity [12]: 23%
- Activity [13]: inactive
SMILES: O/N=c1\cc(-c2cc3cccn3cn2)oc2ccc(OCCN3CCOCC3)cc12 [listing 1 of 2 here]
- Activity (Rattus norvegicus [8]): Active

- concentration at 0.5 h [15]: 22800 ng/g
- Drug uptake(free) (Brain): 2 ng/g
- AUC(0-inf) [16]: 269 ng·h/mL
- Vd [17]: 6.5 L/kg
- concentration at 0.5 h [18]: 5650 ng/g
- half-life [19]: 4 h
- concentration at 0.5 h [21]: 22800 ng/g
- concentration at 2 h [22]: 535 ng/mL
- half-life [24]: 4.5 h
- Vd (Mus musculus): 6 L/kg
SMILES: O/N=c1\cc(-c2cc3cccn3cn2)oc2ccc(OCCN3CCOCC3)cc12 [listing 2 of 2 here]
- Activity (Rattus norvegicus [14]): Non-Toxic
- Ratio [20]: 7.6
- Activity (Rattus norvegicus [23]): Non-Toxic
